Reference: ChEMBL document CHEMBL1914326, “Synthesis and anticonvulsant properties of new acetamide derivatives of phthalimide, and its saturated cyclohexane and norbornene analogs” (Eur J Med Chem, 2011)
Calls of active or inactive are those of the source. The calls are words filed in the database; no cut-off is given here.

Columns and labels:
Mus musculus [1] = assay: Neurotoxicity in CF1 albino mouse assessed as motor impairment at 300 mg/kg, ip after 4 hrs by rotarod test; type: toxicity, organism-based; design: dose 300 mg/kg, route intraperitoneal; conditions: in vivo
Outline: (§1)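 Acute neurotoxicity was scored on the minimal motor impairment rotorod test in male CF-1 mice. Animals in groups of eight were dosed i.p. at 30, 100 or 300 mg/kg in 0.5% methylcellulose/water and examined at 0.5 and 4 h. Untreated controls keep their balance on the rod for a prolonged time. The minimum dose causing impairment was recorded.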

Mus musculus [2] = assay: Anticonvulsant activity in ip dosed CF1 albino mouse assessed as protection against subcutaneous pentylenetetrazole-induced after 0.5 hrs; type: functional; conditions: read-out: MED
Outline: (§2)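 Male CF-1 mice in groups of eight were dosed i.p. at 30, 100 or 300 mg/kg in 0.5% methylcellulose/water. At 0.5 and 4 h, pentylenetetrazole 85 mg/kg (CD97 dose) was given s.c. This dose produces clonic seizures lasting at least 5 s. The minimum protective dose was recorded, with a top dose of 300 mg/kg.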

Mus musculus [3] = assay: Anticonvulsant activity in CF1 albino mouse assessed as protection against maximal electroshock at 300 mg/kg, ip after 4 hrs; type: functional, organism-based; design: dose 300 mg/kg
Outline: (§3)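 Male albino CF-1 mice in groups of eight received i.p. doses of 30, 100 and 300 mg/kg, suspended in 0.5% methylcellulose/water. Maximal electroshock seizures were tested at 0.5 and 4 h, with one additional 0.25 h reading at 100 mg/kg. The minimum dose giving protection was recorded. A dash means no activity at 300 mg/kg.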

Mus musculus [4] = assay: Anticonvulsant activity in CF1 albino mouse assessed as protection against subcutaneous pentylenetetrazole-induced seizures at 300 mg/kg, ip after 4 hrs; type: functional, organism-based; design: dose 300 mg/kg; outline: as §2
Mus musculus [5] = assay: Neurotoxicity in CF1 albino mouse assessed as motor impairment at 300 mg/kg, ip after 0.5 hrs by rotarod test; type: toxicity, organism-based; design: dose 300 mg/kg, route intraperitoneal; conditions: in vivo; outline: as §1
Mus musculus [6] = assay: Anticonvulsant activity in ip dosed CF1 albino mouse assessed as protection against maximal electroshock after 0.5 hrs; type: functional; conditions: read-out: MED; outline: as §3
Mus musculus [7] = assay: Anticonvulsant activity in CF1 albino mouse assessed as protection against maximal electroshock at 300 mg/kg, ip after 0.5 hrs; type: functional, organism-based; design: dose 300 mg/kg; outline: as §3
Mus musculus [8] = assay: Anticonvulsant activity in CF1 albino mouse assessed as protection against subcutaneous pentylenetetrazole-induced seizures at 300 mg/kg, ip after 0.5 hrs; type: functional, organism-based; design: dose 300 mg/kg; outline: as §2
Rattus norvegicus [9] = assay: Anticonvulsant activity in Sprague-Dawley albino rat assessed as protection against maximal electroshock at 30 mg/kg, po after 0.5 hrs; type: functional
Outline: (§4)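 Male Sprague-Dawley rats in groups of four received 30 mg/kg p.o. as a suspension in 0.5% methylcellulose/water. Maximal electroshock seizure protection was scored at 0.25, 0.5, 1, 2 and 4 h and reported as rats protected/rats tested.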

Mus musculus [10] = assay: Neurotoxicity in ip dosed CF1 albino mouse assessed as minimum dose required to cause motor impairment after 4 hrs by rotarod test; type: toxicity, organism-based; conditions: in vivo; outline: as §1
Mus musculus [11] = assay: Anticonvulsant activity in ip dosed CF1 albino mouse assessed as protection against subcutaneous pentylenetetrazole-induced after 4 hrs; type: functional; conditions: read-out: MED; outline: as §2
Rattus norvegicus [12] = assay: Anticonvulsant activity in Sprague-Dawley albino rat assessed as protection against maximal electroshock at 30 mg/kg, po after 1 hr; type: functional; outline: as §4
Rattus norvegicus [13] = assay: Anticonvulsant activity in Sprague-Dawley albino rat assessed as protection against maximal electroshock at 30 mg/kg, po after 4 hrs; type: functional; outline: as §4
Rattus norvegicus [14] = assay: Anticonvulsant activity in Sprague-Dawley albino rat assessed as protection against maximal electroshock at 30 mg/kg, po after 0.25 hrs; type: functional; outline: as §4
Mus musculus [15] = assay: Neurotoxicity in ip dosed CF1 albino mouse assessed as minimum dose required to cause motor impairment after 0.5 hrs by rotarod test; type: toxicity, organism-based; conditions: in vivo; outline: as §1
Rattus norvegicus [16] = assay: Anticonvulsant activity in Sprague-Dawley albino rat assessed as protection against maximal electroshock at 30 mg/kg, po after 2 hrs; type: functional; outline: as §4
Mus musculus [17] = assay: Anticonvulsant activity in ip dosed CF1 albino mouse assessed as protection against maximal electroshock after 4 hrs; type: functional; conditions: read-out: MED; outline: as §3
Rattus norvegicus [18] = assay: Neurotoxicity in Sprague-Dawley albino rat assessed as motor impairment at 30 mg/kg, po by rotarod test; type: toxicity, organism-based; design: dose 30 mg/kg, route oral; conditions: in vivo
Outline: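 Male Sprague-Dawley rats in groups of four were given 30 mg/kg orally in 0.5% methylcellulose/water. Motor impairment was then assessed on the standardized minimal motor impairment rotorod test.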

Mus musculus [19] = assay: Neurotoxicity in CF1 albino mouse assessed as unable to grasp rotarod at 300 mg/kg, ip after 4 hrs by rotarod test; type: toxicity, organism-based; design: dose 300 mg/kg, route intraperitoneal; conditions: in vivo; outline: as §1
Rattus norvegicus [20] = assay: Anticonvulsant activity in po dosed rat assessed as protection against maximal electroshock; type: functional

Structure (SMILES) | Activity (Mus musculus [1]) | Activity (Mus musculus [3]) | Activity (Mus musculus [4]) | Activity (Mus musculus [5]) | minimal effective dose (Mus musculus [6]) | Activity (Mus musculus [7]) | Activity (Mus musculus [8]) | further results
O=C(CN1C(=O)c2ccccc2C1=O)N1CCN(c2ccccc2F)CC1 | Non-toxic | inactive | inactive | Non-toxic | 300 mg/kg |  |  | minimal effective dose (Mus musculus [2]): 300 mg/kg
O=C(CN1C(=O)c2ccccc2C1=O)N1CCN(c2cccc(Cl)c2)CC1 | Non-toxic | inactive | inactive | Non-toxic |  | inactive | inactive | 
O=C(CN1C(=O)C2CCCCC2C1=O)N1CCN(CCO)CC1 (stereo not given) | Non-toxic | inactive | inactive | Non-toxic |  | inactive | inactive | 
O=C(CN1C(=O)c2ccccc2C1=O)N1CCN(c2ccc(F)cc2)CC1 |  |  |  |  | 30 mg/kg |  |  | minimal effective dose (Mus musculus [2]): 300 mg/kg; Activity (Rattus norvegicus [9]): 50%; MTC (Mus musculus [10]): 300 mg/kg; minimal effective dose (Mus musculus [11]): 300 mg/kg; Activity (Rattus norvegicus [12]): 50%; Activity (Rattus norvegicus [13]): 100%; Activity (Rattus norvegicus [14]): 25%; MTC (Mus musculus [15]): 300 mg/kg; Activity (Rattus norvegicus [16]): 100%; minimal effective dose (Mus musculus [17]): 100 mg/kg; Activity (Rattus norvegicus [18]): Non-toxic
O=C(CN1C(=O)C2C3C=CC(C3)C2C1=O)N1CCN(c2ccccc2)CC1 (stereo not given) | Non-toxic | inactive | inactive | Non-toxic |  | inactive | inactive | 
O=C(CN1C(=O)C2CCCCC2C1=O)N1CCN(c2ccccc2)CC1 (stereo not given) | Non-toxic | inactive | inactive | Non-toxic | 300 mg/kg |  | inactive | 
O=C1NC(=O)C(c2ccccc2)(c2ccccc2)N1 [PHENYTOIN] |  |  | inactive |  | 30 mg/kg |  | inactive | Activity (Rattus norvegicus [9]): 100%; MTC (Mus musculus [10]): 100 mg/kg; Activity (Rattus norvegicus [12]): 75%; Activity (Rattus norvegicus [13]): 75%; Activity (Rattus norvegicus [14]): 25%; MTC (Mus musculus [15]): 100 mg/kg; Activity (Rattus norvegicus [16]): 75%; minimal effective dose (Mus musculus [17]): 30 mg/kg; Activity (Rattus norvegicus [18]): Non-toxic
O=C(CN1C(=O)C2C3C=CC(C3)C2C1=O)N1CCN(c2ccc(F)cc2)CC1 (stereo not given) |  |  | inactive |  | 100 mg/kg |  | inactive | MTC (Mus musculus [15]): 300 mg/kg; minimal effective dose (Mus musculus [17]): 100 mg/kg; Activity (Mus musculus [19]): Toxic
O=C(CN1C(=O)C2CCCCC2C1=O)N1CCN(Cc2ccccc2)CC1 (stereo not given) | Non-toxic | inactive | inactive |  |  | inactive | inactive | MTC (Mus musculus [15]): 300 mg/kg
O=C(CN1C(=O)c2ccccc2C1=O)N1CCN(c2ccc(Cl)cc2)CC1 | Non-toxic |  | inactive | Non-toxic | 100 mg/kg |  | inactive | Activity (Rattus norvegicus [9]): 0%; Activity (Rattus norvegicus [12]): 0%; Activity (Rattus norvegicus [13]): 50%; Activity (Rattus norvegicus [14]): 0%; Activity (Rattus norvegicus [16]): 0%; minimal effective dose (Mus musculus [17]): 100 mg/kg; Activity (Rattus norvegicus [18]): Non-toxic
O=C(CN1C(=O)C2CCCCC2C1=O)N1CCN(c2ccc(Cl)cc2)CC1 (stereo not given) | Non-toxic |  | inactive | Non-toxic |  | inactive | inactive | minimal effective dose (Mus musculus [17]): 300 mg/kg
O=C(CN1C(=O)C2C3C=CC(C3)C2C1=O)N1CCN(c2cccc(Cl)c2)CC1 (stereo not given) | Non-toxic | inactive | inactive | Non-toxic |  | inactive | inactive | 
O=C(CN1C(=O)C2CCCCC2C1=O)N1CCOCC1 (stereo not given) | Non-toxic | inactive |  |  |  | inactive | inactive | minimal effective dose (Mus musculus [11]): 300 mg/kg; MTC (Mus musculus [15]): 300 mg/kg
O=C(CN1C(=O)c2ccccc2C1=O)N1CCN(c2ccccc2)CC1 | Non-toxic | inactive | inactive | Non-toxic | 100 mg/kg |  | inactive | 
O=C1CC2(CCc3ccccc3C2)C(=O)N1CN1CCN(c2cccc(C(F)(F)F)c2)CC1 (stereo not given) |  |  |  |  |  |  |  | ED50 (Rattus norvegicus [20]): 9 mg/kg
O=C(CN1C(=O)c2ccccc2C1=O)N1CCN(c2ccccc2Cl)CC1 | Non-toxic | inactive | inactive | Non-toxic | 100 mg/kg |  | inactive | 
NC(=O)N1c2ccccc2C=Cc2ccccc21 [CARBAMAZEPINE] |  |  |  |  | 30 mg/kg |  |  | minimal effective dose (Mus musculus [2]): 100 mg/kg; MTC (Mus musculus [10]): 300 mg/kg; minimal effective dose (Mus musculus [11]): 300 mg/kg; MTC (Mus musculus [15]): 100 mg/kg; minimal effective dose (Mus musculus [17]): 100 mg/kg
Nc1ccc(N2C(=O)c3ccccc3C2=O)c(Cl)c1 |  |  |  |  |  |  |  | ED50 (Rattus norvegicus [20]): 5.7 mg/kg
CCC1(C)CC(=O)NC1=O (stereo not given) [ETHOSUXIMIDE] | Non-toxic | inactive |  | Non-toxic |  | inactive |  | minimal effective dose (Mus musculus [2]): 100 mg/kg; minimal effective dose (Mus musculus [11]): 300 mg/kg
O=C(CN1C(=O)c2ccccc2C1=O)N1CCN(c2cccc(Cl)c2Cl)CC1 | Non-toxic |  | inactive | Non-toxic |  | inactive | inactive | minimal effective dose (Mus musculus [17]): 100 mg/kg
O=C(CN1C(=O)C2CCCCC2C1=O)N1CCN(c2cccc(Cl)c2)CC1 (stereo not given) | Non-toxic | inactive | inactive | Non-toxic |  | inactive | inactive | 
O=C(CN1C(=O)c2ccccc2C1=O)N1CCN(CCO)CC1 | Non-toxic | inactive | inactive | Non-toxic |  | inactive | inactive | 
O=C(CN1C(=O)C2CCCCC2C1=O)N1CCN(c2cccc(C(F)(F)F)c2)CC1 (stereo not given) | Non-toxic | inactive | inactive | Non-toxic | 100 mg/kg |  | inactive | 
O=C(CN1C(=O)c2ccccc2C1=O)N1CCN(c2cccc(C(F)(F)F)c2)CC1 | Non-toxic |  | inactive | Non-toxic |  | inactive | inactive | minimal effective dose (Mus musculus [17]): 100 mg/kg
O=C(CN1C(=O)C2C3C=CC(C3)C2C1=O)N1CCN(Cc2ccccc2)CC1 (stereo not given) | Non-toxic | inactive | inactive | Non-toxic |  | inactive | inactive | 
O=C(CN1C(=O)C2C3C=CC(C3)C2C1=O)N1CCN(c2ccccc2F)CC1 (stereo not given) | Non-toxic | inactive | inactive | Non-toxic |  | inactive | inactive | 
O=C(CN1C(=O)c2ccccc2C1=O)N1CCN(Cc2ccccc2)CC1 | Non-toxic | inactive | inactive | Non-toxic |  | inactive | inactive | 
